SMARCA2 activ – SMARCA2 function activation, primary screen | MG213 cells, MMTV-luciferase reporter, dexamethasone, overnight | 370,000 tested, 1% active | activation, % at 9.1 µM | AID 652017; in the data active = activation above about 7.8%;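 note: 0% = vehicle wells and 100% = reference activator wells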
MC4R ag barr – agonists of human melanocortin 4 receptor (MC4R) beta-arrestin | AID 540308 | activation, % at 8.9 µM | U2OS MC4R beta-arrestin complementation, luminescence; percent of melanotan II response, DMSO zero | 360,000 tested, 0.98% active;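 active = activation above a per-plate cutoff, the mean activation of sample wells on that plate plus 3 SD, cut at about 8% in these data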
ATG4B inhibitor – ATG4B (human) cysteine protease inhibition; Q9Y4P1; ATG4B cleavage of LC3-PLA2, NBD-HPC fluorescence, 1 h; inhibition, % at 8.33 µM; 340,000 tested, 0.51% active; in the data active = inhibition above about 40%
Target sequence (Q9Y4P1 whole entry, looked up): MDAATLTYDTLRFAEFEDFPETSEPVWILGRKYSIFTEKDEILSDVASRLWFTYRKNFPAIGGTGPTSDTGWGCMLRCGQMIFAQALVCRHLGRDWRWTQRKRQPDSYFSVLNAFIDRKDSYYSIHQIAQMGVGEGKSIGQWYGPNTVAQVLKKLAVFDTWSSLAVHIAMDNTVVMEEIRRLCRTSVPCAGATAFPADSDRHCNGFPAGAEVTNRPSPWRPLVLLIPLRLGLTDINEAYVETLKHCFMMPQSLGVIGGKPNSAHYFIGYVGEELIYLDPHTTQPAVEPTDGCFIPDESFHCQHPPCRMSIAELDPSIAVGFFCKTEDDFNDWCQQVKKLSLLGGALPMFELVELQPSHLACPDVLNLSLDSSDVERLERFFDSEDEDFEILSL
MPTP block – permeability transition pore inhibition | isolated mouse mitochondria, Ca2+ swelling absorbance, 30 min | inhibition, % at 10 µM | 360,000 tested, 1.4% active | AID 602449;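 active = inhibition of 50% or more, scaled per plate between neutral and stimulator controls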;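 note: 0% = DMSO wells given calcium and 100% = 1 mM EGTA wells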
MC4R antag cAMP – blocks human MC4R cAMP signaling. MC4R-expressing cells, MTII-stimulated cAMP, LANCE TR-FRET. inhibition, % at 6.5 µM. P32245. 360,000 tested, 0.48% active;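 active = inhibition above its plate's cutoff, the mean of tested wells on that plate plus 3 SD, cut at about 29% in these data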;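 note: 0% = Melanotan II alone and 100% = Melanotan II plus saturating MCL0020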
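Assay system: U2OS cells stably expressing human melanocortin 4 receptor (MC4R) / Dosing: 6.5 µM / Timing: compound 30 min, challenge 1 h, detection 1 h / Measured by: Eu-cAMP/anti-cAMP TR-FRET, emission 671 nm / Replicates: singlicate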
MPTP counter – membrane potential counter-screen of mitochondrial pore inhibitors; shares compounds with MPTP block; isolated mitochondria, Rhodamine 123 fluorescence; inhibition, % at 10 µM; 5,000 tested, 78% active; AID 624504; in the data active = inhibition above about 22%;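 note: 0% = DMSO vehicle and 100% = positive control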
MPTP swell DR – MPTP inhibition, dose response swelling confirmation; AID 651561; IC50, µM; shares compounds with MPTP block; 780 tested, 58% active; isolated mitochondria swelling, absorbance; in the data active = IC50 below about 20 µM
MPTP counter DR – active in counter-screen for permeability transition pore inhibitors; shares compounds with MPTP block; isolated mitochondria counterscreen, fluorescence read-out; IC50, µM; 780 tested, 49% active; AID 651564; in the data active = IC50 below about 80 µM
Numbers without * were called inactive; i = inactive; x = no result given. Hits are enriched below; roughly 4.1% of the tested compounds scored in any of these assays.

SMILES	SMARCA2 activ	MC4R ag barr	ATG4B inhibitor	MPTP block	MC4R antag cAMP	MPTP counter	others
COc1ccc(CC(=O)Nc2cccc(S(=O)(=O)N3CCCCCC3)c2)cc1OC	-7	-6	-4	87*	1	81*
CC1CCC(C(C)C)C(OC(=O)Cn2c(-c3ccccc3)[n+](C)c3ccccc32)C1 (centres undefined)	-5	2	6	20	-13	x
Fc1ccc(-c2nc(-c3cccs3)[nH]c2-c2ccc(F)cc2)cc1	-6	3	38	77*	4	74*
CC1CCCCN1S(=O)(=O)c1ccc(S(=O)(=O)N2CCN(C)CC2)cc1 (centres undefined)	0	-3	-1	0	10	x
CN(C)S(=O)(=O)c1cc(NC(=O)CSc2nn(-c3ccc(Cl)cc3)c(=S)s2)ccc1Cl	-1	0	-12	70*	14	81*
CC(=O)N1CCc2cc(S(=O)(=O)NCCC3=CCCCC3)ccc21	-6	-1	-3	61*	0	82*
Cc1cc(OCC(=O)Nc2ccc3oc(-c4ccncc4)nc3c2)ccc1Cl	4	-1	3	4	13	x
CC(C)C[C@H](NC(=O)C1CC1)C(=O)N1CCC[C@H]1C(=O)NCc1ccccc1	-3	x	x	x	x	x
O=C(NCCCSc1ccccc1)c1cc(Br)ccc1O	-2	-1	-3	75*	1	86*
COc1cccc(NC(=S)NCCC(c2ccccc2)c2ccccc2)c1	2	-1	16	4	0	x
C/C(=N\N=C(c1ccccc1)c1ccccc1)c1ccco1	x	-1	8	93*	-2	-3
C[C@H](CO)N1C[C@H](C)[C@@H](CN(C)C(=O)NC2CCCCC2)OCc2cn(nn2)CCCC1=O	-4	x	x	x	x	x
COC(=O)CSc1nnc(-c2ccc(NS(=O)(=O)c3ccc(C(C)(C)C)cc3)cc2)o1	1	x	x	x	x	x
CCN(Cc1cn(Cc2ccc(C)cc2)nn1)S(=O)(=O)c1ccccc1Br	-1	x	x	x	x	x
COc1ccc(CNc2nc(S(=O)(=O)c3ccccc3)c(Cl)s2)cc1OC	-3	-2	-6	82*	-1	64*
Cc1cc2nc3ccc(=[N+](C)C)cc-3sc2cc1N	x	-4	12	63*	-45	37*
Cc1ccccc1C(=O)Nc1cc(S(=O)(=O)N2CCCCC2)ccc1N1CCN(C)CC1	-2	0	-5	28	-5	x
CC1=[N+](C)c2c(ccc3cccnc23)C1(C)C	-7	-1	-3	95*	7	82*
Cc1cc(C(=O)CSc2nc3ccccc3c(=O)[nH]2)c(C)n1CC1CCCO1 (centres undefined)	1	-2	-16	81*	8	75*
CC(C)n1cc(CN2CCC(C(=O)Nc3ccc(Oc4ccccc4F)cc3)CC2)cn1	-4	-2	36	83*	0	14	MPTP swell DR=4.6*;MPTP counter DR=26*
COc1ccc(C2C(C(=O)Nc3cc(Cl)ccc3F)CCC(=O)N2c2ccc(OC)cc2)cc1 (centres undefined)	2	x	x	x	x	x
Nc1[nH]c(C(=O)c2ccc(Cl)cc2)c(-c2ccc(Br)cc2)c1C(=O)c1c[nH]c2ccc(F)cc12	-7	x	x	x	x	x
O=C1NC(NS(=O)(=O)c2ccccc2)(C(F)(F)F)C(=O)N1Cc1ccccc1 (centres undefined)	1	1	14	2	1	x
CCc1ccc(NC(=O)[C@H](Cc2c[nH]c3ccccc23)NC(=O)[C@@H]2Cc3ccccc3CN2)cc1	2	3	-19	72*	11	-16	MPTP swell DR=7.6*;MPTP counter DR=>80
COc1ccccc1-c1cc(NC=O)c2ncc(-c3cccc(C(=O)N(C)C)c3)n2c1	0	1	x	-1	-48	x
SMILES	SMARCA2 activ	MC4R ag barr	ATG4B inhibitor	MPTP block	MC4R antag cAMP	MPTP counter	others
Cc1cccc(CSC(Nc2ccc(F)cc2)=C(C#N)C#N)c1	-7	-2	11	97*	3	93*
CSc1c(CC(=O)Nc2ccc(F)cc2)n(Cc2ccccc2)c2ccccc12	-1	0	3	81*	0	67*
C[C@@H]1Cc2cc(O)cc(O)c2C(=O)O1	-2	x	x	x	x	x
Cc1cc(-n2c(C)cc(C(=O)CSc3nc(N)cc(=O)[nH]3)c2C)no1	0	-2	-11	23	1	x
O=C(N/N=C/c1cc([N+](=O)[O-])ccc1O)C12CC3CC(CC(C3)C1)C2	-4	-3	-5	78*	5	54*
C#CCNC(=O)C[C@H]1C[C@@]2(C(=O)OC)C(=C[C@H](C(C)(C)C)O[C@@H]2C)N(Cc2ccco2)C1=O	-1	x	x	x	x	x
COc1ccc(-c2cn3c(C)c(C(=O)Nc4cccc(NC(C)=O)c4)sc3n2)cc1	2	-1	-25	80*	16	23*
Cc1nc2c(-c3ccc(Cl)cc3)c(C)[nH]n2c(=O)c1Cc1ccccc1	-4	-4	-2	69*	-1	91*
O[C@@H](c1cc(C(F)(F)F)nc2c(C(F)(F)F)cccc12)[C@H]1CCCCN1	-5	2	3	97*	-1	-21
O=S(=O)(c1ccc(NC(=S)Nc2ccccc2)cc1)N1CCOCC1	-3	2	-8	6	11	x
Cc1sc2ncnc(NCC(C)(C)N3CCOCC3)c2c1C	-3	1	-10	80*	3	84*
C=CC(=O)NC(C)(C)Cc1ccccc1	-1	-3	-3	-1	2	x
Cc1cc(C)c(NC(=S)NC(NC(=O)c2ccccc2)C(Cl)(Cl)Cl)c(C)c1 (centres undefined)	-3	-1	-9	76*	-4	84*
O=C(COc1ccccc1)Nc1ccncc1	2	-2	-3	-4	5	x
CCOc1ccc(Oc2c(Cl)cnn(Cc3cccc4ccccc34)c2=O)cc1	-2	x	x	x	x	x
COc1ccc(CNC(=O)Cc2nn(C)c(=O)c3ccccc23)cc1	-2	0	-6	61*	-4	51*
CCSc1nsc(NC(=O)Nc2cccc(F)c2)n1	-6	2	6	98*	-2	80*
O=S(=O)(c1ccc(N2CCCC2)cc1)C(F)(F)F	-3	-1	7	91*	-10	68*

Bioassay records deposited in PubChem BioAssay by several laboratories.
